Activity calls are given as the source filed them. The rule behind the calls is not given here.
Columns and labels:
[1] = target: DNA (cytosine-5)-methyltransferase 3B (Homo sapiens) (UniProt Q9UBC3); experiment: Inhibition of human DNMT3B in human KG-1 cells expressing cmv-firefly luciferase assessed as increase in luminescence upto 10 uM incubated for 24 hrs by luciferase reporter gene assay relative to control; assay type: cell-based; settings: dose microM <=10, time 24.0 hrs
Summary of the method: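 KG-1 cells stably carrying firefly luciferase (luc+) under a 50%-methylated CMV promoter, seeded at 20 000 cells/well. Treated 24 h with compound (3.2–10 µM) or DMSO. Luciferase quantified by One-Glo luminescence and expressed as fold induction over DMSO control. Mean of three experiments with standard error.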

[2] = Chemical stability of compound in DNMT3A-c enzyme buffer assessed as half life at 1 mM by HPLC analysis; assay type: physicochemical
Summary of the method: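 Followed over 15 h by reverse-phase HPLC (H2O/acetonitrile gradient with 0.1% formic acid), detection at 250 nm. Remaining compound taken from HPLC peak area. Mean of at least two experiments.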

[3] = target: DNA (cytosine-5)-methyltransferase 3A (Homo sapiens) (UniProt Q9Y6K1); experiment: Inhibition of human DNMT3A catalytic domain expressed in Escherichia coli Rosetta-gamiTM 2(DE3) pLysS competent cells using biotinylated 6-FAM double strand DNA comprising unique CpG site […] incubated for 1 hrs by fluorescence based assay
[4] = target: DNA (cytosine-5)-methyltransferase 3B (Homo sapiens) (UniProt Q9UBC3); experiment: Inhibition of human DNMT3B in human KG-1 cells expressing cmv-firefly luciferase assessed as increase in luminescence at 5 uM incubated for 24 hrs by luciferase reporter gene assay relative to control; assay type: cell-based
Summary of the method: (§1)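 KG-1 cells stably carrying firefly luciferase under a 50% methylated CMV promoter were seeded at 20 000 cells/well. They were exposed to compound (3.2–10 µM range) or DMSO for 24 h, then luciferase was quantified by One-Glo luminescence. Result is fold induction over DMSO control. Mean of three experiments with standard error.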

KG-1 = experiment: Cytotoxicity against human KG-1 cells assessed as reduction in cell viability measured after 72 hrs by APTlite one step luminescence assay; assay type: functional, cell-based; settings: KG-1, 72 h
[5] = target: DNA (cytosine-5)-methyltransferase 3B (Homo sapiens) (UniProt Q9UBC3); experiment: Inhibition of human DNMT3B in human KG-1 cells expressing cmv-firefly luciferase assessed as increase in luminescence incubated for 24 hrs by luciferase reporter gene assay relative to control; assay type: cell-based; settings: dose 3.2-10 µM; summary of the method: as §1
[6] = target: DNA (cytosine-5)-methyltransferase 3A (Homo sapiens) (UniProt Q9Y6K1); experiment: Inhibition of human DNMT3A catalytic domain expressed in Escherichia coli Rosetta-gamiTM 2(DE3) pLysS competent cells using biotinylated 6-FAM double strand DNA comprising unique CpG site […] at 32 uM incubated for 1 hrs by fluorescence based assay
HCT-116 = experiment: Cytotoxicity against human HCT-116 cells assessed as reduction in cell viability measured after 72 hrs by APTlite one step luminescence assay; assay type: functional, cell-based; settings: HCT-116, 72 h
Summary of the method: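 KG-1 cells were seeded at 2x10^4 cells/ml in RPMI-1640 with 15% FCS, and HCT116 cells at 1.5x10^4 cells/ml in MEM with HEPES, L-glutamine and 10% FCS, at 37 °C, 5% CO2. Compound was given at 3.2x10-9 to 1x10-5 M on day 0 and again on days 2 and 3. ATP-luminescence read-out on day 4. EC50 is the concentration giving 50% viability loss versus untreated cells. Mean of at least two independent experiments run in duplicate.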

DNA (cytosine-5)-methyltransferase 3A (Homo sapiens), sequence (Q9Y6K1 whole entry, looked up, the tested form may be a part): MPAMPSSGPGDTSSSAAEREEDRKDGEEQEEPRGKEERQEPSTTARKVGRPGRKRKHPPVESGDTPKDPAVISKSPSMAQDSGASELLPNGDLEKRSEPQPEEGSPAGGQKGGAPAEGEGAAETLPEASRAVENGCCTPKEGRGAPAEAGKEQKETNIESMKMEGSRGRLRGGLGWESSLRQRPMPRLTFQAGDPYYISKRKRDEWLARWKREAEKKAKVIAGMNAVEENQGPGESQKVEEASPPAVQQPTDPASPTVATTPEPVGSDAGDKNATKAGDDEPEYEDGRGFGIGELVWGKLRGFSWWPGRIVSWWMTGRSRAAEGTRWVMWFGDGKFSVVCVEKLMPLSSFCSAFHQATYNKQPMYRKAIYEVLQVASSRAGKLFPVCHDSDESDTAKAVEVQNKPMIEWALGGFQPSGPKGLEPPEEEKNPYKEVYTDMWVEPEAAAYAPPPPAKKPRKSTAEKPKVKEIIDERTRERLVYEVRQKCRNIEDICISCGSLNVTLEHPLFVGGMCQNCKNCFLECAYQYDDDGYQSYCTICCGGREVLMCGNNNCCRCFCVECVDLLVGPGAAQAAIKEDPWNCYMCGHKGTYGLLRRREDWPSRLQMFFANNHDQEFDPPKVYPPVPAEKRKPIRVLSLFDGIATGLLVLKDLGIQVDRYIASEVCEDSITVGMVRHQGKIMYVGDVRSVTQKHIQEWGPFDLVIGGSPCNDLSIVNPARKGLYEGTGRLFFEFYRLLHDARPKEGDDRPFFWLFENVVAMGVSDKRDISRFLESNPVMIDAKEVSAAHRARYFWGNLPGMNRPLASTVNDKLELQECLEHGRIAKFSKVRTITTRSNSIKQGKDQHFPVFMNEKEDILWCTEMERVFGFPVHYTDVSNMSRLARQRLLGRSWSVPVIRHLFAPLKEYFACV

inhibition [1]	EC50 [3]	inhibition [6] [%]	Structure (SMILES)	half-life at 1000 µM [2] [h]	EC50 ([3]; read-out: EC50) [µM]	fold change (FC) [4]	EC50 (KG-1) [µM]	Activity [5]	EC50 (HCT-116) [µM]
			COc1ccc([N+](=O)[O-])c([C@H]2Oc3ccccc3C(=O)[C@@]2(Br)[N+](=O)[O-])c1 (racemic)		4.7		18.6	Dose-dependent effect	
	Not Active	0	O=C1c2ccccc2OC(c2ccccc2)C1[N+](=O)[O-] (trans isomer)						
	Not Active	0	COc1ccc([N+](=O)[O-])c(C2Oc3ccccc3C(=O)C2[N+](=O)[O-])c1 (stereo not given)						
inactive			O=C1c2ccccc2OC(c2ccccc2)C1(Br)[N+](=O)[O-] (stereo not given)		6.7				
inactive			O=C1c2ccccc2OC(c2ccccc2[N+](=O)[O-])C1(I)[N+](=O)[O-] (racemic)	> 15	2.8				
inactive			O=C1c2ccccc2O[C@H](c2ccccc2F)[C@@]1(Br)[N+](=O)[O-] (racemic)		5.7				
			COc1ccc([N+](=O)[O-])c([C@H]2Oc3ccccc3C(=O)[C@]2(Br)[N+](=O)[O-])c1 (racemic)	7	5.3		12.9	Dose-dependent effect	8.1
inactive			COc1ccc([N+](=O)[O-])c([C@H]2Oc3ccccc3C(=O)[C@]2(I)[N+](=O)[O-])c1 (racemic)	> 15	2				
	Not Active	0	O=C1c2ccccc2OC(c2ccccc2[N+](=O)[O-])C1[N+](=O)[O-] (stereo not given)						
			O=C1c2ccccc2O[C@H](c2ccccc2[N+](=O)[O-])[C@@]1(Br)[N+](=O)[O-] (racemic)	1.7	3.2	6.1	13	Dose-dependent effect	10.7
			O=C1c2ccccc2O[C@H](c2ccccc2[N+](=O)[O-])[C@]1(Br)[N+](=O)[O-] (racemic)	0.7	5.1	8.8	5.3	Dose-dependent effect	12.4

Structure (SMILES)	inhibition [1]	EC50 [3]	inhibition [6] [%]	half-life at 1000 µM [2] [h]	EC50 ([3]; read-out: EC50) [µM]	fold change (FC) [4]	EC50 (KG-1) [µM]	Activity [5]	EC50 (HCT-116) [µM]
O=C1c2ccccc2OC(c2ccccc2[N+](=O)[O-])C1(Cl)[N+](=O)[O-] (stereo not given)	inactive			1	4.4	2			
COc1ccc([N+](=O)[O-])c(C2Oc3ccccc3C(=O)C2(Cl)[N+](=O)[O-])c1 (stereo not given)	inactive			3.4	4.4				
CC1([N+](=O)[O-])C(=O)c2ccccc2OC1c1ccccc1[N+](=O)[O-] (stereo not given)	inactive				> 40				

— ChEMBL document CHEMBL4680123, “Synthesis of novel 3-halo-3-nitroflavanones and their activities as DNA methyltransferase inhibitors in cancer cells” (Eur J Med Chem, 2020)
